In ChEMBL document CHEMBL3600297, “N-Sulfonyl-aminobiaryls as Antitubulin Agents and Inhibitors of Signal Transducers and Activators of Transcription 3 (STAT3) Signaling” (J Med Chem, 2015):
Active and inactive are the calls of the source. The calls are words filed in the database; no cut-off is given here.

How the values were obtained:
Tubulin (Sus scrofa) [1] = target: T1, Tubulin (Sus scrofa) (UniProt P02554+P02550); assay: Inhibition of porcine tubulin polymerization measured every min for 30 mins by spectrophotometric analysis; format: protein assay
T1 sequence (P02550 whole entry, looked up): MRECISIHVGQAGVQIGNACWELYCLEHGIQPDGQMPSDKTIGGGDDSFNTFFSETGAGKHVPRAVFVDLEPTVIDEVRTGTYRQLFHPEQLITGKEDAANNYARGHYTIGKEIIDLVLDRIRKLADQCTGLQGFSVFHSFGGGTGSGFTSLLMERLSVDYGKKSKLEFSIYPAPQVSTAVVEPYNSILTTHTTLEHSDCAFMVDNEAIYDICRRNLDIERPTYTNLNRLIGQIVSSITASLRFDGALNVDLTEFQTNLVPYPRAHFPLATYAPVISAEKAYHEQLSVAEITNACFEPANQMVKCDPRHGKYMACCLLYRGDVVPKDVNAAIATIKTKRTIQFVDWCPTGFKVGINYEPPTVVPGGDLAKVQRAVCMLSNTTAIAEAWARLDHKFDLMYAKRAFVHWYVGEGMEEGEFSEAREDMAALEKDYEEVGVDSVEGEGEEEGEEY
T1 sequence (P02554 whole entry, looked up): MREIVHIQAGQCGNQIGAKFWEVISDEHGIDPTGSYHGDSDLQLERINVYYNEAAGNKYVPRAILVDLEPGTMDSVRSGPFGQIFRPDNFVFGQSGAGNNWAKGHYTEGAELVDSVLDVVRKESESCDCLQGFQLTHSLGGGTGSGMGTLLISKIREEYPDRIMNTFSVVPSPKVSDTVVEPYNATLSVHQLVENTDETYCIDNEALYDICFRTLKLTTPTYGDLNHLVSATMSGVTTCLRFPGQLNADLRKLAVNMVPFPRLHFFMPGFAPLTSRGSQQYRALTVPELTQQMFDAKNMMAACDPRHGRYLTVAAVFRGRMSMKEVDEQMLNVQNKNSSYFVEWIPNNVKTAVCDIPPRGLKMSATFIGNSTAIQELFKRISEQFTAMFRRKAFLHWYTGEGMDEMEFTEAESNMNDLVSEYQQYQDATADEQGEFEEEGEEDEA
In short: (§1)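 Cold porcine tubulin (>99% pure) in G-PEM buffer (80 mM PIPES, 2 mM MgCl2, 0.5 mM EGTA, 1 mM GTP, pH 6.9) with 15% glycerol, with or without compound. Kinetic turbidity at 340 nm, read each minute for 30 min at 37 °C. DMSO control.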

Tubulin = assay: Displacement of [3H]-colchicine from tubulin (unknown origin) preincubated with protein for 1 hr followed by [3H]-colchicine addition measured after 3 hrs by scintillation counting analysis; format: protein-complex assay, Homo sapiens
Tubulin (Sus scrofa) [2] = target: T1, Tubulin (Sus scrofa); assay: Inhibition of porcine tubulin polymerization at 10 uM measured every min for 30 mins by spectrophotometric analysis; format: protein assay; in short: as §1
A549 [3] = assay: Induction of microtubule destabilization in human A549 cells at 1 uM after 24 hrs by DAPI staining-based immunofluorescence confocal microscopic analysis; format: cell-based
In short: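 A549 seeded sparsely on chamber slides and treated 24 h; cold MeOH fixation (−20 °C, 15 min), blocked with 0.1% Triton X-100 in PBS 30 min at 37 °C. Monoclonal anti-β-tubulin 1 h at 37 °C, then FITC anti-mouse IgG, DAPI nuclear counterstain; confocal imaging.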

ASPC1 = assay: Cytotoxicity against human AsPC1 cells assessed as growth inhibition after 48 hrs by sulforhodamine B assay; format: functional; settings: ASPC1, 48 h
In short: (§2)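 Seeded at (3−5) × 10^3 cells/well. A time-zero plate was TCA-fixed after attachment. Next day, cells got vehicle (0.1% DMSO) or a rising concentration gradient for 48 h, then 10% TCA fixation, 0.4% SRB in 1% AcOH, A515 read. GI50 taken relative to the time-zero absorbance; at least three independent runs, mean ± SD.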

A549 [4] = assay: Cytotoxicity against human A549 cells assessed as growth inhibition after 48 hrs by sulforhodamine B assay; format: functional; settings: A549, 48 h; in short: as §2
[5] = Cytotoxicity against human Hep3B cells assessed as growth inhibition after 48 hrs by sulforhodamine B assay; format: functional, Hep 3B2; in short: as §2
PC-3 = assay: Cytotoxicity against human PC3 cells assessed as growth inhibition after 48 hrs by sulforhodamine B assay; format: functional; settings: PC-3, 48 h; in short: as §2
A549 [6] = assay: Effect on G2/M phase in human A549 cells after 24 hrs by propidium iodide staining-based flow cytometric analysis; format: functional, cell-based
In short: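 A549 given the indicated concentration for 24 h, fixed in 75% ethanol overnight at −20 °C, washed in cold PBS, 30 min in phosphate–citric acid buffer pH 7.8 at room temperature. Stained with propidium iodide buffer containing 0.1% Triton X-100 and RNase A; DNA content read on a FACScan.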

| Compound | GI50 (ASPC1) [µM] | GI50 (A549 [4]) [nM] | GI50 [5] [nM] | GI50 (PC-3) [nM] | also measured |
| --- | --- | --- | --- | --- | --- |
| COc1ccc(S(=O)(=O)Nc2ccccc2-c2ccc(C#N)c(F)c2)cc1 |  |  |  |  | inhibition (Tubulin (Sus scrofa) [1]): Dose-dependent effect; IC50 (Tubulin): 670 nM |
| CC[C@]1(O)C[C@H]2CN(CCc3c([nH]c4ccccc34)[C@@](C(=O)OC)(c3cc4c(cc3OC)N(C=O)[C@H]3[C@@](O)(C(=O)OC)[C@H](OC(C)=O)[C@]5(CC)C=CCN6CC[C@]43[C@@H]65)C2)C1 |  |  |  |  | inhibition (Tubulin (Sus scrofa) [2]): Active; Activity (A549 [3]): Active |
| COc1ccc(S(=O)(=O)Nc2cccnc2Nc2ccc(O)cc2)cc1 [ABT-751] | 4.11 | 5330 | 840 | 620 |  |
| COc1ccc(S(=O)(=O)Nc2ccccc2-c2ccc(F)c(F)c2)cc1 | 0.28 | 300 | 150 | 190 |  |
| COc1ccc(S(=O)(=O)N(CCCl)c2ccccc2-c2ccc(C#N)cc2)cc1 | 4.79 | 1500 | 1550 | 6520 |  |
| Cc1ccc(S(=O)(=O)OCC(=O)Nc2ccc(C(=O)O)c(O)c2)cc1 |  |  |  |  | Activity (A549 [6]): inactive |
